How the values were obtained:
[1] = Cytotoxicity against feline CRFK cells by MTS assay; assay type: cell-based, Felis catus; conditions: cat
Felid alphaherpesvirus 1 = test: Antiviral activity against Feline herpesvirus in feline […] cells assessed as inhibition of virus-induced cytopathicity; assay type: functional, organism-based
[2] = Cytotoxicity against human HEL cells assessed as drug level causing microscopically detectable alteration of normal cell morphology after 3 days; assay type: cell-based
[3] = tested on: Vesicular stomatitis virus; test: Antiviral activity against VSV in human HEL cells assessed as protection against virus-induced cytopathicity; assay type: functional, organism-based
Human alphaherpesvirus 2 = test: Antiviral activity against HSV2 G in human HEL cells assessed as protection against virus-induced cytopathicity; assay type: functional, organism-based; conditions: Human alphaherpesvirus 2, strain G
Outline: (§1)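 Confluent cell monolayers inoculated with 100 CCID₅₀ virus. After 1-2 h adsorption, residual virus removed and cultures incubated with varying compound concentrations. Cytopathicity scored once it reached completion in untreated infected controls. EC₅₀ = dose reducing virus-induced cytopathogenicity by 50%.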

Feline coronavirus = test: Antiviral activity against Feline coronavirus in feline […] cells assessed as inhibition of virus-induced cytopathicity; assay type: functional, organism-based; conditions: Alphacoronavirus 1
Vaccinia virus = test: Antiviral activity against Vaccinia virus Lederle in human HEL cells assessed as protection against virus-induced cytopathicity; assay type: functional, organism-based; conditions: Orthopoxvirus vaccinia
[4] = tested on: Mammalian orthoreovirus 1; test: Antiviral activity against Reovirus 1 in african green monkey Vero cells assessed as protection against virus-induced cytopathicity; assay type: functional, organism-based; conditions: Mammalian orthoreovirus 1, Vero; outline: as §1
Coxsackievirus B4 [5] = test: Antiviral activity against Coxsackievirus B4 in african green monkey Vero cells assessed as protection against virus-induced cytopathicity; assay type: functional, organism-based; conditions: Enterovirus B; outline: as §1
[6] = Cytotoxicity against human HeLa cells assessed as drug level causing microscopically detectable alteration of normal cell morphology after 3 days; assay type: cell-based
Outline: (§2)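 Serial compound dilutions added to confluent HeLa or Vero monolayers. MCC = minimum concentration causing microscopically detectable alteration of cell morphology after 3 days of incubation.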

[7] = tested on: Vesicular stomatitis virus; test: Antiviral activity against VSV in human HeLa cells assessed as protection against virus-induced cytopathicity; assay type: functional, organism-based
Human respirovirus 3 = test: Antiviral activity against Parainfluenza virus type 3 in african green monkey Vero cells assessed as protection against virus-induced cytopathicity; assay type: functional, organism-based; conditions: Human respirovirus 3, Vero; outline: as §1
[8] = Cytotoxicity against african green monkey Vero cells assessed as drug level causing microscopically detectable alteration of normal cell morphology after 3 days; assay type: cell-based; conditions: chlorocebus sabaeus; outline: as §2
[9] = tested on: Respiratory syncytial virus; test: Antiviral activity against RSV Long in human HeLa cells assessed as protection against virus-induced cytopathicity; assay type: functional, organism-based; outline: as §1
Sindbis virus = test: Antiviral activity against Sindbis virus in african green monkey Vero cells assessed as protection against virus-induced cytopathicity; assay type: functional, organism-based; outline: as §1
Punta Toro virus = test: Antiviral activity against Punta Toro virus in african green monkey Vero cells assessed as protection against virus-induced cytopathicity; assay type: functional, organism-based; outline: as §1
Coxsackievirus B4 [10] = test: Antiviral activity against Coxsackievirus B4 in human HeLa cells assessed as protection against virus-induced cytopathicity; assay type: functional, organism-based; conditions: Enterovirus B; outline: as §1
Influenza A virus [11] = test: Antiviral activity against influenza H1N1 virus in MDCK cells assessed as reduction of virus-induced cytopathicity by MTS method; assay type: functional, organism-based; conditions: Influenza A virus, H1N1, MDCK
Influenza B virus [12] = test: Antiviral activity against influenza B virus in MDCK cells assessed as reduction of virus-induced cytopathicity by visual cytopathic effect scoring method; assay type: functional, organism-based
[13] = Cytotoxicity against MDCK cells assessed as drug level causing microscopically detectable alteration of normal cell morphology; assay type: cell-based, Canis lupus familiaris; conditions: dog
Influenza A virus H3N2 [14] = test: Antiviral activity against influenza H3N2 virus in MDCK cells assessed as reduction of virus-induced cytopathicity by MTS method; assay type: functional, organism-based
Influenza A virus [15] = test: Antiviral activity against influenza H1N1 virus in MDCK cells assessed as reduction of virus-induced cytopathicity by visual cytopathic effect scoring method; assay type: functional, organism-based
Influenza A virus H3N2 [16] = test: Antiviral activity against influenza H3N2 virus in MDCK cells assessed as reduction of virus-induced cytopathicity by visual cytopathic effect scoring method; assay type: functional, organism-based
[17] = Cytotoxicity against MDCK cells by MTS assay; assay type: cell-based, Canis lupus familiaris; conditions: dog
Influenza B virus [18] = test: Antiviral activity against influenza B virus in MDCK cells assessed as reduction of virus-induced cytopathicity by MTS method; assay type: functional, organism-based
[19] = molecular target: Human immunodeficiency virus type 1 reverse transcriptase (Human immunodeficiency virus 1, UniProt Q72547, K103N); test: Inhibition of HIV1 reverse transcriptase p66/p51 K103N mutant; conditions: read-out: IC50
Outline: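 Substrate was 0.5 µg poly(rA)/oligo(dT) 10:1 (0.3 µM 3′-OH ends) with 10 µM [³H]dTTP, at 37 °C. Acid-precipitable radioactivity was counted on GF/C filters after TCA washes.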

[20] = molecular target: Human immunodeficiency virus type 1 reverse transcriptase (Human immunodeficiency virus 1, UniProt Q72547); test: Inhibition of HIV1 reverse transcriptase p66/p51; conditions: read-out: IC50
CCRF-CEM = test: Antiproliferative activity against human CEM cells after 3 days; assay type: cell-based; conditions: 72 h
Outline: (§3)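 Cells seeded at 5 × 10⁴ to 7.5 × 10⁴ cells/200 µL with or without serial compound dilutions; incubated at 37 °C for 2 days (L1210) or 3 days (Molt4/C8, CEM). Cell numbers counted with a Coulter counter. CC₅₀ = concentration reducing proliferation by 50% versus untreated controls, read from plots of cell number (% of control) against concentration. Means of at least two independent experiments.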

Human alphaherpesvirus 1 [21] = test: Antiviral activity against HSV1 KOS in human HEL cells assessed as protection against virus-induced cytopathicity; assay type: functional, organism-based; conditions: Human alphaherpesvirus 1, KOS
Human alphaherpesvirus 1 [22] = test: Antiviral activity against thymidine kinase deficient and acyclovir resistant HSV1 KOS in human HEL cells assessed as protection against virus-induced cytopathicity; assay type: functional, organism-based; conditions: Human alphaherpesvirus 1, KOS
[23] = tested on: Human immunodeficiency virus 1; test: Antiviral activity against HIV1 3B in human CEM cells assessed as protection against virus-induced cytopathicity after 4 days; assay type: functional, organism-based; conditions: Human immunodeficiency virus 1, 3B, CCRF-CEM, 96 h
Outline: (§4)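 CEM cells (~3 × 10⁵ cells/mL) infected with ~100 CCID₅₀ per mL of HIV-1 (IIIB) or HIV-2 (ROD), then seeded into wells containing compound dilutions. After 4 days at 37 °C, syncytium (giant cell) formation was examined microscopically. EC₅₀ = concentration protecting CEM cells from HIV cytopathicity by 50%.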

[24] = tested on: Human immunodeficiency virus 2; test: Antiviral activity against HIV2 ROD in human CEM cells assessed as protection against virus-induced cytopathicity after 4 days; assay type: functional, organism-based; conditions: Human immunodeficiency virus 2, ROD, CCRF-CEM, 96 h; outline: as §4
[25] = Antiproliferative activity against human Molt4/C8 cells after 3 days; assay type: cell-based; conditions: MOLT-4, 72 h; outline: as §3
L1210 = test: Antiproliferative activity against mouse L1210 cells after 2 days; assay type: cell-based; conditions: L1210, 48 h; outline: as §3

SMILES: Nc1nc2c(ncn2COC(CO)CO)c(=O)[nH]1 [GANCICLOVIR]
- CC50 [1]: > 100 µM
- EC50 (Felid alphaherpesvirus 1): 1.2 µM
- MCC at 72 h [2]: > 100 µM
- EC50 [3]: > 100 µM
- EC50 (Human alphaherpesvirus 2): 0.2 µM
- EC50 (Feline coronavirus): > 100 µM
- EC50 (Vaccinia virus): > 100 µM

SMILES: Nc1ncnc2c1ncn2C[C@H](O)CO [(S)-DHPA]
- EC50 [4]: > 250 µM
- EC50 (Coxsackievirus B4 [5]): > 250 µM
- MCC at 72 h [6]: > 250 µM
- EC50 [7]: > 250 µM
- EC50 (Human respirovirus 3): > 250 µM
- MCC at 72 h [8]: > 250 µM
- EC50 [9]: > 250 µM
- EC50 (Sindbis virus): > 250 µM
- EC50 (Punta Toro virus): > 250 µM
- EC50 (Coxsackievirus B4 [10]): > 250 µM

SMILES: NC12CC3CC(CC(C3)C1)C2 [AMANTADINE]
- EC50 (Influenza A virus [11]): > 100 µM
- EC50 (Influenza B virus [12]): > 100 µM
- MCC [13]: > 100 µM
- EC50 (Influenza A virus H3N2 [14]): 75.3 µM
- EC50 (Influenza A virus [15]): > 100 µM
- EC50 (Influenza A virus H3N2 [16]): 100 µM
- CC50 [17]: > 100 µM
- EC50 (Influenza B virus [18]): > 100 µM

SMILES: Cc1cc(C)cc(S(=O)(=O)c2c(C(=O)N[C@@H](C)C(N)=O)[nH]c3ccc(Cl)cc23)c1
- IC50 [19]: 1.01 µM
- IC50 [20]: 0.026 µM

SMILES: Cc1cc(C)cc(S(=O)(=O)c2c(C(=O)N[C@H](C)C(N)=O)[nH]c3ccc(Cl)cc23)c1
- IC50 [19]: 0.253 µM
- IC50 [20]: 0.017 µM

SMILES: Cc1cc(C)cc(S(=O)(=O)c2c(C(=O)NNC(C)C)[nH]c3ccc(Cl)cc23)c1
- CC50 [1]: > 100 µM
- IC50 (CCRF-CEM): ≥ 500 µM
- EC50 (Influenza A virus [11]): > 20 µM
- EC50 (Felid alphaherpesvirus 1): > 100 µM
- EC50 (Human alphaherpesvirus 1 [21]): > 100 µM
- IC50 [19]: 0.8 µM
- EC50 (Influenza B virus [12]): > 20 µM
- MCC [13]: 100 µM
- EC50 (Influenza A virus H3N2 [14]): > 20 µM
- EC50 [4]: > 100 µM
- EC50 (Coxsackievirus B4 [5]): > 100 µM
- MCC at 72 h [6]: > 100 µM
- EC50 [7]: > 100 µM
- MCC at 72 h [2]: > 100 µM
- IC50 [20]: 0.01 µM
- EC50 (Human respirovirus 3): > 100 µM
- EC50 [3]: > 100 µM
- EC50 (Human alphaherpesvirus 2): > 100 µM
- EC50 (Human alphaherpesvirus 1 [22]): > 100 µM
- EC50 [23]: 0.0064 µM
- EC50 (Feline coronavirus): > 100 µM
- MCC at 72 h [8]: > 100 µM
- EC50 [24]: > 50 µM
- EC50 (Vaccinia virus): > 100 µM
- EC50 [9]: > 100 µM
- EC50 (Influenza A virus [15]): > 20 µM
- IC50 [25]: 432 µM
- EC50 (Influenza A virus H3N2 [16]): > 20 µM
- EC50 (Sindbis virus): > 100 µM
- CC50 [17]: > 100 µM
- EC50 (Punta Toro virus): > 100 µM
- IC50 (L1210): > 500 µM
- EC50 (Coxsackievirus B4 [10]): > 100 µM
- EC50 (Influenza B virus [18]): > 20 µM

SMILES: O=c1[nH]c(=O)n([C@H]2C[C@H](O)[C@@H](CO)O2)cc1/C=C/Br [BRIVUDINE]
- EC50 (Human alphaherpesvirus 1 [21]): 0.02 µM
- MCC at 72 h [2]: > 250 µM
- EC50 [3]: > 250 µM
- EC50 (Human alphaherpesvirus 2): 29 µM
- EC50 (Vaccinia virus): 4 µM

SMILES: Cc1cc(C)cc(S(=O)(=O)c2c(C(=O)N[C@H](C)CC(N)=O)[nH]c3ccc(Cl)cc23)c1
- IC50 [19]: 1.42 µM
- IC50 [20]: 0.147 µM

Reference: ChEMBL document CHEMBL1153955, “Indolylarylsulfones bearing natural and unnatural amino acids. Discovery of potent inhibitors of HIV-1 non-nucleoside wild type and resistant mutant strains reverse transcriptase and coxsackie B4 virus” (J Med Chem, 2009)
